A short description of data set [1]: Ratio of IC50 for dark toxicity to IC50 for phototoxicity in mouse B16F10 cells by cell counting kit-8 based spectrophotometric analysis. Details: species or system B16-F10. To be noted: B16F10 cells, read-out: Ratio IC50. The essentials: (§1)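 CCK-8 dark toxicity. 5×10^3 cells seeded in 10% FBS medium (A375 in DMEM, B16-F10 in RPMI 1640). Exposed to graded compound concentrations for 48 h at 37 °C, kept in the dark. Fresh medium and CCK-8 added for 1.5 h, then absorbance read at 450 nm to give IC50. Ratio is dark IC50 over IC50 under light.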

Data set [2] can be described thus: Dark toxicity in mouse B16F10 cells assessed as cell viability after 48 hrs by cell counting kit-8 based spectrophotometric analysis. Further details: species or system B16-F10. To be noted: mouse, B16F10 cells. The gist of the method:
as §1

Data set [3] concerns A-375. Description: Phototoxicity in human A375 cells assessed as cell viability after 24 hrs followed by irradiation with diode laser at 10 J/cm'2 measured after 24 hrs by cell counting kit-8 based spectrophotometric analysis. To be noted: Homo sapiens, A-375, light or radiation study, 24 h. In kind it is functional. The essentials:
(§2)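 Phototoxicity by CCK-8. Cells loaded with a range of compound concentrations for 24 h at 37 °C, irradiated with a 678 nm diode laser at 10 J/cm², then incubated a further 24 h. Viability read as absorbance at 450 nm after 1.5 h with CCK-8.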

A short description of data set [4]: Phototoxicity in mouse B16F10 cells assessed as cell viability after 24 hrs followed by irradiation with diode laser at 10 J/cm'2 measured after 24 hrs by cell counting kit-8 based spectrophotometric analysis. To be noted: Mus musculus, B16-F10, light or radiation study, 24 h. In kind it is functional, B16-F10. The essentials:
as §2

Data set [5] has as its system B16-F10. Description: Phototoxicity in mouse B16F10 cells assessed as reduction in cell surviving fraction by irradiation with diode laser at 10 J/cm'2 after 24 hrs by cell counting kit-8 based spectrophotometric analysis. In kind it is functional. The gist of the method:
(§3)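 Survival fraction after PDT. Cells held 24 h at 2 µM or 0.2 µM, irradiated at 678 nm with 10 J/cm², then cultured another 24 h. Viability measured by CCK-8 at 450 nm.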

Data set [6] can be described thus: Dark toxicity in human A375 cells assessed as cell viability after 48 hrs by cell counting kit-8 based spectrophotometric analysis. Details: species or system A-375. To be noted: human, A375 cells. The gist of the method: as §1
Data set [7] is described as follows: Dark toxicity in mouse B16F10 cells assessed as reduction in cell surviving fraction at 50 to 300 uM after 48 hrs by cell counting kit-8 based spectrophotometric analysis. To be noted: b16-f10, 48 h. The gist of the method: (§4)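 Survival fraction measured in the dark by CCK-8 after 48 h exposure at 37 °C to 300 µM or 50 µM. Cells were in 10% FBS medium (A375 in DMEM, B16-F10 in RPMI 1640). Viability read as absorbance at 450 nm after 1.5 h with CCK-8.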

Data set [8] deals with A-375. Description: Dark toxicity in human A375 cells assessed as reduction in cell surviving fraction at 50 to 300 uM after 48 hrs by cell counting kit-8 based spectrophotometric analysis. To be noted: a-375, 48 h. The essentials: as §4
A short description of data set [9]: Ratio of IC50 for dark toxicity to IC50 for phototoxicity in human A375 cells. The class given is cell-based, A-375. To be noted: A375 cells, read-out: Ratio IC50. The essentials:
as §1

Data set [10] has as its system A-375. Description: Phototoxicity in human A375 cells assessed as reduction in cell surviving fraction by irradiation with diode laser at 10 J/cm'2 after 24 hrs by cell counting kit-8 based spectrophotometric analysis. The class given is functional. The gist of the method:
as §3

The nature of data set [11]: Aqueous solubility of the compound in PBS buffer at pH 7.4. In kind it is physicochemical.
Data set [12] has as its system B16-F10. Description: Antitumor activity against B16F10 cells implanted in C57BL/6 mouse assessed as tumor growth inhibition at 2 mg/kg, iv administered for 2 hrs followed by irradiation with laser at 150 J/cm'2 for 10 mins. The class given is functional, organism-based. The gist of the method:
(§5)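 B16-F10 cells (2×10^4) inoculated subcutaneously into the right thigh of male C57BL/6 mice aged 6-8 weeks. Mice with tumours 6-8 mm in diameter were used, 5 per group. Irradiation at 678 nm diode laser, 250 mW/cm² for 10 min, 2 h after i.v. dosing. Tumour volume measured by caliper as (W²×L)/2. Survival recorded daily and analysed by Kaplan-Meier with log-rank test.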

The subject of data set [13] is B16-F10. Description: Antitumor activity against B16F10 cells implanted in C57BL/6 mouse assessed as survival time at 2 mg/kg, iv administered for 2 hrs followed by irradiation with laser at 150 J/cm'2 for 10 mins (reference value: 13 days). The class given is functional, organism-based. The essentials:
as §5

Activity calls are given as the source filed them. No cut-off for these calls is given here. Bounds are passed on as bounds.

For the compound `C=Cc1c(C)c2cc3nc(c(C(=O)OC)c4[nH]c(cc5nc(cc1[nH]2)C(C)=C5CC)c(C)c4C(=O)OC)[C@@H](CCC(=O)N[C@@H](CCC(=O)O)C(=O)O)[C@@H]3C`, the selectivity ratio is 233 in [1] and more than 195 in data set [9]. Moreover, the IC50 at 48 h was 284 µM in [2] and more than 300 µM in data set [6]. The IC50 in [3] amounted to 1.54 µM; in [4], 1.22 µM. For the same compound, the Activity entry was “Dose-dependent effect” in data set [5], “Non-toxic” in data set [7], “Non-toxic” in data set [8] and “Dose-dependent effect” in data set [10].

`C=Cc1c(C)c2cc3nc(c(C(=O)OC)c4[nH]c(cc5nc(cc1[nH]2)C(C)=C5CC)c(C)c4C(=O)OC)[C@@H](CCC(=O)O)[C@@H]3C`: the selectivity ratio in data set [1] amounted to 52.2; in [9], 60.2. The 50% inhibitory concentration (IC50) at 48 h was 15.7 µM in data set [2] and 31.3 µM in [6]. Also, the figures for the IC50 in data set [3] and in data set [4] were 0.52 µM and 0.3 µM, respectively. In data set [11], the solubility is less than 1.6 µM.

Consider `CCC1=C(C)c2cc3[nH]c(cc4nc(c(C(=O)OC)c5[nH]c(cc1n2)c(C)c5C(=O)OC)C(CCC(=O)N[C@@H](CCC(=O)O)C(=O)O)=C4C)[C@@]1(C)C3=CC=C(C(=O)OC)[C@H]1C(=O)OC`, for which the figures for the selectivity ratio in data set [1] and in data set [9] were 55.3 and 40.3, respectively. Besides, the IC50 at 48 h came out at 224 µM in data set [2] and 286 µM in data set [6]. Besides, the half-maximal inhibitory concentration (IC50) turned out to be 7.1 µM in data set [3] and 4.06 µM in data set [4].

For the compound VERTEPORFIN, the TGI result in data set [12] is “Active”. For the same compound, in data set [13], the MST was found to be 18 days.

For the origin of these results see ChEMBL document CHEMBL3822438, “Chlorin p6-Based Water-Soluble Amino Acid Derivatives as Potent Photosensitizers for Photodynamic Therapy” (J Med Chem, 2016).
